A selection: hits, their analogues and other compounds. The true share with any hit is near 1.4%.
NR2E3 ag-1: human photoreceptor-specific nuclear receptor agonism. Q9Y5X4. CHO-S Gal4-NCOR/VP16-NR2E3 two-hybrid, luciferase. inhibition of corepressor binding, % at 3.98 µM. 360,000 compounds, 0.35% hits. AID 602229;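 active = inhibition above the mean of all tested compounds plus 3 SD, cut at about 70% in these data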;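 also: 0% = DMSO with NR2E3 transfected cells and 100% = cells lacking NR2E3 construct; higher means lower luciferase signal from less NR2E3 corepressor binding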
PG9 Ab binder: PG9 antibody binding by small molecule; TR-FRET gp120-PG9 antibody binding; inhibition, % at 6.7 µM; 360,000 compounds, 0.43% hits; AID 624416; in the data active = inhibition above about 8.5%
NR1D1 modulator: Rev-erb alpha (human) modulation. Rev-erbα–FITC-DNA binding, fluorescence polarization, 90 min. activity, % at 10 µM. 370,000 compounds, 0.79% hits;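 active = activity above about 14%, limit read from the data; passing the limit was not always enough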;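 also: 0% = DMSO wells with 35 nM protein and 100% = DMSO wells with 750 nM protein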
Target sequence (P20393 whole entry, looked up): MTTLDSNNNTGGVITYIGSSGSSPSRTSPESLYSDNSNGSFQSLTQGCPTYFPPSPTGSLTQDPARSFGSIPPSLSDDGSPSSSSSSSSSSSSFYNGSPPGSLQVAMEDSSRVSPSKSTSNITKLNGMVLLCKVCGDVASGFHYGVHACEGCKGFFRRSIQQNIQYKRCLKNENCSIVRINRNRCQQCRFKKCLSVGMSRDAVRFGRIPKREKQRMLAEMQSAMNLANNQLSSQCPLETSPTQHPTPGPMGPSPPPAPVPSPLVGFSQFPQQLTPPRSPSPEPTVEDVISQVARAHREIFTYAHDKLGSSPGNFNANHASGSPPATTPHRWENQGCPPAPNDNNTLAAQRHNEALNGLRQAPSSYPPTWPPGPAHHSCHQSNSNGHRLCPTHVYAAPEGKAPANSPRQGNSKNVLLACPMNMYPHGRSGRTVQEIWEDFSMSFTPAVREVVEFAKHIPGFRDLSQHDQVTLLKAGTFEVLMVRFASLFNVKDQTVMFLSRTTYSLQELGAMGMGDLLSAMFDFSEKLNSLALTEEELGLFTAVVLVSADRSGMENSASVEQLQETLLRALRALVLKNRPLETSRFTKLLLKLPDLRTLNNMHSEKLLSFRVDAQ
NR2E3 ag-2: NR2E3 (human) agonism. GST-NR2E3/biotin-RetCOR TR-FRET, 1536-well. 320,000 compounds, 0.12% hits. Q9Y5X4. inhibition of corepressor binding, % at 4.78 µM. AID 2300;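 active = percent inhibition above the cutoff of mean plus 3 SD of all tested compounds, set per screening campaign, cut at about 20% in these data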;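 also: 0% = DMSO wells and 100% = biotin wells as full block of FRET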
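System: GST-NR2E3 and biotin-RetCOR proteins; probe or stimulus: 7 nM biotin-RetCOR; doses: compound at 4.8 µM, single dose; schedule: Compound–protein incubation for 5 h at 4 °C; detection: time-resolved FRET; read-out: percent inhibition; controls: biotin wells as high control, 0.6% DMSO wells as low control; format: 1536-well plates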
NR2E3 ag confirm: NR2E3 agonism confirmed in two-hybrid assay; shares compounds with NR2E3 ag-1; 2,300 compounds, 51% hits; CHO-S mammalian two-hybrid NR2E3-NCOR, luciferase luminescence; inhibition, % at 3.98 µM;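 active = average inhibition above a cutoff equal to the mean inhibition of all tested compounds plus one SD, cut at about 70% in these data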;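 also: 0% = DMSO in NR2E3 cells and 100% = DMSO in cells lacking NR2E3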
GAL4-VP16 luc: GAL4-VP16 reporter inhibition in NR2E3 agonist counterscreen. shares compounds with NR2E3 ag-1. CHO-S GAL4-VP16 luciferase reporter, luminescence. inhibition, % at 3.98 µM. 2,300 compounds, 29% hits;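 active = mean inhibition above a cutoff equal to the average over all tested compounds plus one standard deviation, cut at about 70% in these data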;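 also: luciferase from a UAS reporter driven by GAL4-VP16 transactivation; 0% = DMSO with VP16-transfected cells and 100% = DMSO with cells lacking VP16; higher means less reporter light so more repression of VP16 activity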
The depositor's hits bear a star; x = no result given.

SMILES	NR2E3 ag-1	PG9 Ab binder	NR1D1 modulator	NR2E3 ag-2	NR2E3 ag confirm	GAL4-VP16 luc
CC1CCC(NS(=O)(=O)c2ccc(N3CCCC3=O)cc2)CC1 (centres undefined)	53	-1	1	1	31	32
COc1ccc(OC)c(C2C=C(C34CC5CC(CC(C5)C3)C4)NC(=S)N2)c1 (centres undefined)	59	-2	8	4	14	11
COc1ccc(NS(=O)(=O)c2ccc(C(=O)N3CCC(C)CC3)cc2)cc1	56	-1	1	x	25	25
Cn1c(=O)c2[nH]c(COc3ccc(C(C)(C)C)cc3)nc2n(C)c1=O	69	x	x	2	87*	72*
COc1cnc(-c2ccccn2)nc1Sc1ccccc1	94*	-1	-6	5	35	1
O=C(NC1CCCC1)c1cc(COc2ccc3ncccc3c2)on1	95*	x	x	-2	95*	84*
CN1OC[C@@H]2CN[C@H](c3cccc(-c4cc(Cl)cc(Cl)c4)c3)C[C@@H]21	-23	-2	2	x	x	x
COc1ccc(O)c(/C=N/Nc2nc(Nc3ccccc3)nc(-n3nc(C)cc3C)n2)c1	96*	3	4	2	11	-78
O=C(c1cc(COc2ccc3ncccc3c2)on1)N1CCCCCC1	71*	0	-8	-2	95*	76*
C=CC(=O)N1C/C(=C/c2ccc(F)cc2)C(=O)/C(=C\c2ccc(F)cc2)C1	58	0	-3	x	55	36
CS(=O)(=O)c1ccc2nc(NC(=O)Nc3ccc(Cl)c(Cl)c3)sc2c1	-16	-1	8	8	x	x
COc1ccc(CNC(=O)c2sc(=O)n(Cc3ccc(-c4ccccc4)cc3)c2C)cc1OC	60	-1	-8	x	72*	61
O=S(=O)(c1cccs1)N1CCN(CC(O)COc2cc(Cl)ccc2Cl)CC1 (centres undefined)	89*	1	1	-2	96*	78*
Cc1csc2ncnc(NC3CCN(Cc4ccccc4)CC3)c12	81*	-1	-3	2	95*	86*
CC(C)Cc1ccc(C(C)C(=O)Nc2cccnc2)cc1 (centres undefined)	50	0	-6	0	89*	76*
O=C(NCC(=O)N1CCCCCCC1)c1ccc(Cl)cc1	-14	0	4	2	x	x
COC(=O)[C@]12C[C@H](CC(=O)N3CCC(c4ccccc4)CC3)C(=O)N(Cc3ccc4c(c3)OCO4)C1=C[C@H](COCc1ccccc1)O[C@@H]2C	x	0	0	x	x	x
CCCCOc1ccc(CONS(=O)(=O)c2ccc(NC(C)=O)cc2)cc1Cl	50	-1	2	-5	81*	54
Cc1cc(C)c(S(=O)(=O)NCc2ccncc2)c(C)c1	69	0	1	-5	88*	77*
CCCCCCCCCn1c2c(c(=N)c3c1CCC3)CCCC2	95*	x	x	x	98*	96*
O=C1C2C3C=CC(C3)C2C(=O)N1c1ccc(Cc2ccncc2)cc1 (centres undefined)	52	1	-3	3	12	34
CC(C)(C)c1ccc(-n2ncc3c2CCCC3NC(=O)c2cnccn2)cc1 (centres undefined)	89*	-1	9	0	59	47
COC(=O)c1c(NC(=S)NC(=O)c2ccco2)sc2c1CCCC2	25	1	0	-3	x	x
COc1cccc(Cn2nnc(C(=O)Nc3cc(C)ccc3OC)c2N)c1	56	x	x	2	58	11
COc1ccc(CCNC(=O)CNC(=O)N2CC(=O)Nc3ccccc32)cc1	-16	-3	17	x	x	x
CC1(C)CC(N2CCN(CCO)CC2)=CC(=S)N1	-32	-1	-4	-1	x	x
CCc1nc(SCC#N)c(C#N)cc1C	x	x	x	1	x	x
COc1ccc(NC(=O)Cn2cc(C(C)=O)c3ccccc32)cc1	49	-1	8	-1	57	56
Fc1ccc2[nH]c3c(N4CCN(c5ccccc5)CC4)ncnc3c2c1	80*	2	-1	1	96*	80*
OC(c1ccc(Cl)c(F)c1)c1ncc(-c2ccc(F)cc2)[nH]1 (centres undefined)	80*	-1	2	x	78*	63

Compound activity deposited in PubChem by several laboratories.
